Experimental data gathered from unrelated publications.
Lines come from different studies, so protocols differ.
Target: Serine/threonine-protein kinase 32A (STK32A, Homo sapiens, UniProt Q8WU08)

Structure (SMILES)	test	conditions	endpoint	result
Cn1c2c(Cl)c(Cl)ccc2c2cc(N)[nH]c(=O)c21	thermal stability, DSF	10 µM	ΔTm	-0.3 °C
O=C(NC[C@@H]1[C@H]2CN(C(=O)OCc3cc(C(F)(F)F)cc(C(F)(F)F)c3)C[C@@H]12)c1ccc2[nH]nnc2c1	cell-free assay, competition with immobilised ligand	1 µM	remaining binding	72%
CN(C)c1nccc(-c2cnc3ncccn23)n1	binding	1 µM	remaining binding	47%
CN1CC(Oc2cnc(C#N)cc2-c2ccn3nc(NC(=O)C4CC4)cc3c2)C1	enzyme activity, inhibitor	1 µM	inhibition	3%
Cn1c2c(c3ccc(Cl)c(Cl)c31)C(C#N)C1(CCCCC1)NC2=O (racemic)	thermal stability, DSF	10 µM	ΔTm	0.2 °C
Cc1c(C(=O)O)cc(-c2ccc(C3CCNCC3)cc2)c2ccc(-c3ccc(C(F)(F)F)cc3)cc12	binding, competition with immobilised ligand	1 µM	remaining binding	89%
COc1cc(Cl)c(C(=O)N[C@@H](CN[C@H]2CC[C@@H](N)CC2)Cc2ccc(C#N)cc2)cc1-c1ccc(CN[C@H](C)c2ccc(C)cc2)o1	enzyme activity, inhibitor	1 µM	remaining activity	97%
Nc1ncnc2occ(-c3ccc(NC(=O)Nc4cc(C(F)(F)F)ccc4F)cc3)c12	cell-free assay	20 µM	remaining signal	3.2%
Cc1ccc(C(=O)Nc2ccc(CN3CCN(C)CC3)c(C(F)(F)F)c2)cc1C#Cc1cnc2cccnn12	cell-free assay	23.5 nM	remaining signal	90%
CN1CCC2(CC1)NC(=O)c1c(c3ccc(Cl)c(Cl)c3n1C)C2C#N (racemic)	thermal stability, DSF	10 µM	ΔTm	-0.4 °C
